Laboratory results from ChEMBL document CHEMBL1949561, “Synthesis and triplex-forming ability of oligonucleotides bearing 1-substituted 1H-1,2,3-triazole nucleobases” (Bioorg Med Chem, 2011).

What was measured:
Format in all cases: nucleic-acid assay
[1] = test system: Nucleic Acid; experiment: Binding affinity to5'-GCTAAAAAGACAGAGAGATCG-3'/5'- CGATCTCTCTGTCTTTTTAGC-3' double stranded DNA assessed as melting temperature at 1.5 uM in sodium phosphate buffer at pH 7 by UV spectrophotometric analysis
Method in brief: (§1)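 UV melting of triplexes between each modified TFO and the 21-bp duplex target, in 7 mM sodium phosphate buffer (pH 7.0), 140 mM KCl and 10 mM MgCl₂. Each oligonucleotide at 1.5 µM final. Absorbance followed at 260 nm from 5 °C to 85 °C, scanned at 0.5 °C/min, to give Tm.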

[2] = test system: Nucleic Acid; experiment: Binding affinity to 5'-GCTAAAAAGATAGAGAGATCG-3'/5'- CGATCTCTCTATCTTTTTAGC-3' double stranded DNA assessed as melting temperature at 1.5 uM in sodium phosphate buffer at pH 7 by UV spectrophotometric analysis; method in brief: as §1
[3] = test system: Nucleic Acid; experiment: Binding affinity to 5'-GCTAAAAAGAGAGAGAGATCG-3'/5'- CGATCTCTCTCTCTTTTTAGC-3' double stranded DNA assessed as melting temperature at 1.5 uM in sodium phosphate buffer at pH 7 by UV spectrophotometric analysis; method in brief: as §1
[4] = test system: Nucleic Acid; experiment: Binding affinity to 5'-GCTAAAAAGAAAGAGAGATCG-3'/5'- CGATCTCTCTTTCTTTTTAGC-3' double stranded DNA assessed as melting temperature at 1.5 uM in sodium phosphate buffer at pH 7 by UV spectrophotometric analysis; method in brief: as §1

Tm [1]	Tm [2]	Tm [3]	Tm [4]	Structure (SMILES)
17 °C	11 °C	< 10 °C	< 10 °C	Cc1cn([C@H]2C[C@H](OP(=O)(O)OC[C@H]3O[C@@H](n4cc(C)c(=O)[nH]c4=O)C[C@@H]3OP(=O)(O)OC[C@H]3O[C@@H](n4cc(C)c(N)nc4=O)C[C@@H]3OP(=O)(O)OC[C@H]3O[C@@H](n4cc(C)c(=O)[nH]c4=O)C[C@@H]3OP(=O)(O)OC[C@H]3O[C@@H](n4cc(C)c(N)nc4=O)C[C@@H]3OP(=O)(O)OC[C@H]3O[C@@H](n4cc(C)c(=O)[nH]c4=O)C[C@@H]3OP(=O)(O)OC[C@H]3O[C@@H](c4cn(C56CC7CC(CC(C7)C5)C6)nn4)C[C@@H]3OP(=O)(O)OC[C@H]3O[C@@H](n4cc(C)c(=O)[nH]c4=O)C[C@@H]3OP(=O)(O)OC[C@H]3O[C@@H](n4cc(C)c(N)nc4=O)C[C@@H]3OP(=O)(O)OC[C@H]3O[C@@H](n4cc(C)c(=O)[nH]c4=O)C[C@@H]3OP(=O)(O)OC[C@H]3O[C@@H](n4cc(C)c(=O)[nH]c4=O)C[C@@H]3OP(=O)(O)OC[C@H]3O[C@@H](n4cc(C)c(=O)[nH]c4=O)C[C@@H]3OP(=O)(O)OC[C@H]3O[C@@H](n4cc(C)c(=O)[nH]c4=O)C[C@@H]3OP(=O)(O)OC[C@H]3O[C@@H](n4cc(C)c(=O)[nH]c4=O)C[C@@H]3O)[C@@H](COP(=O)(O)O[C@H]3C[C@H](n4cc(C)c(=O)[nH]c4=O)O[C@@H]3CO)O2)c(=O)nc1N
25 °C	15 °C	< 10 °C	17 °C	Cc1cn([C@H]2C[C@H](OP(=O)(O)OC[C@H]3O[C@@H](n4cc(C)c(=O)[nH]c4=O)C[C@@H]3OP(=O)(O)OC[C@H]3O[C@@H](n4cc(C)c(N)nc4=O)C[C@@H]3OP(=O)(O)OC[C@H]3O[C@@H](n4cc(C)c(=O)[nH]c4=O)C[C@@H]3OP(=O)(O)OC[C@H]3O[C@@H](n4cc(C)c(N)nc4=O)C[C@@H]3OP(=O)(O)OC[C@H]3O[C@@H](n4cc(C)c(=O)[nH]c4=O)C[C@@H]3OP(=O)(O)OC[C@H]3O[C@@H](c4cn(-c5ccccc5O)nn4)C[C@@H]3OP(=O)(O)OC[C@H]3O[C@@H](n4cc(C)c(=O)[nH]c4=O)C[C@@H]3OP(=O)(O)OC[C@H]3O[C@@H](n4cc(C)c(N)nc4=O)C[C@@H]3OP(=O)(O)OC[C@H]3O[C@@H](n4cc(C)c(=O)[nH]c4=O)C[C@@H]3OP(=O)(O)OC[C@H]3O[C@@H](n4cc(C)c(=O)[nH]c4=O)C[C@@H]3OP(=O)(O)OC[C@H]3O[C@@H](n4cc(C)c(=O)[nH]c4=O)C[C@@H]3OP(=O)(O)OC[C@H]3O[C@@H](n4cc(C)c(=O)[nH]c4=O)C[C@@H]3OP(=O)(O)OC[C@H]3O[C@@H](n4cc(C)c(=O)[nH]c4=O)C[C@@H]3O)[C@@H](COP(=O)(O)O[C@H]3C[C@H](n4cc(C)c(=O)[nH]c4=O)O[C@@H]3CO)O2)c(=O)nc1N
22 °C	17 °C	< 10 °C	13 °C	Cc1cn([C@H]2C[C@H](OP(=O)(O)OC[C@H]3O[C@@H](n4cc(C)c(=O)[nH]c4=O)C[C@@H]3OP(=O)(O)OC[C@H]3O[C@@H](n4cc(C)c(N)nc4=O)C[C@@H]3OP(=O)(O)OC[C@H]3O[C@@H](n4cc(C)c(=O)[nH]c4=O)C[C@@H]3OP(=O)(O)OC[C@H]3O[C@@H](n4cc(C)c(N)nc4=O)C[C@@H]3OP(=O)(O)OC[C@H]3O[C@@H](n4cc(C)c(=O)[nH]c4=O)C[C@@H]3OP(=O)(O)OC[C@H]3O[C@@H](c4cn(-c5cccc(NC(N)=O)c5)nn4)C[C@@H]3OP(=O)(O)OC[C@H]3O[C@@H](n4cc(C)c(=O)[nH]c4=O)C[C@@H]3OP(=O)(O)OC[C@H]3O[C@@H](n4cc(C)c(N)nc4=O)C[C@@H]3OP(=O)(O)OC[C@H]3O[C@@H](n4cc(C)c(=O)[nH]c4=O)C[C@@H]3OP(=O)(O)OC[C@H]3O[C@@H](n4cc(C)c(=O)[nH]c4=O)C[C@@H]3OP(=O)(O)OC[C@H]3O[C@@H](n4cc(C)c(=O)[nH]c4=O)C[C@@H]3OP(=O)(O)OC[C@H]3O[C@@H](n4cc(C)c(=O)[nH]c4=O)C[C@@H]3OP(=O)(O)OC[C@H]3O[C@@H](n4cc(C)c(=O)[nH]c4=O)C[C@@H]3O)[C@@H](COP(=O)(O)O[C@H]3C[C@H](n4cc(C)c(=O)[nH]c4=O)O[C@@H]3CO)O2)c(=O)nc1N
24 °C	15 °C	15 °C	12 °C	Cc1cn([C@H]2C[C@H](OP(=O)(O)OC[C@H]3O[C@@H](n4cc(C)c(=O)[nH]c4=O)C[C@@H]3OP(=O)(O)OC[C@H]3O[C@@H](n4cc(C)c(N)nc4=O)C[C@@H]3OP(=O)(O)OC[C@H]3O[C@@H](n4cc(C)c(=O)[nH]c4=O)C[C@@H]3OP(=O)(O)OC[C@H]3O[C@@H](n4cc(C)c(N)nc4=O)C[C@@H]3OP(=O)(O)OC[C@H]3O[C@@H](n4cc(C)c(=O)[nH]c4=O)C[C@@H]3OP(=O)(O)OC[C@H]3O[C@@H](c4cn(-c5cccnc5O)nn4)C[C@@H]3OP(=O)(O)OC[C@H]3O[C@@H](n4cc(C)c(=O)[nH]c4=O)C[C@@H]3OP(=O)(O)OC[C@H]3O[C@@H](n4cc(C)c(N)nc4=O)C[C@@H]3OP(=O)(O)OC[C@H]3O[C@@H](n4cc(C)c(=O)[nH]c4=O)C[C@@H]3OP(=O)(O)OC[C@H]3O[C@@H](n4cc(C)c(=O)[nH]c4=O)C[C@@H]3OP(=O)(O)OC[C@H]3O[C@@H](n4cc(C)c(=O)[nH]c4=O)C[C@@H]3OP(=O)(O)OC[C@H]3O[C@@H](n4cc(C)c(=O)[nH]c4=O)C[C@@H]3OP(=O)(O)OC[C@H]3O[C@@H](n4cc(C)c(=O)[nH]c4=O)C[C@@H]3O)[C@@H](COP(=O)(O)O[C@H]3C[C@H](n4cc(C)c(=O)[nH]c4=O)O[C@@H]3CO)O2)c(=O)nc1N
19 °C	12 °C	< 10 °C	< 10 °C	Cc1cn([C@H]2C[C@H](OP(=O)(O)OC[C@H]3O[C@@H](n4cc(C)c(=O)[nH]c4=O)C[C@@H]3OP(=O)(O)OC[C@H]3O[C@@H](n4cc(C)c(N)nc4=O)C[C@@H]3OP(=O)(O)OC[C@H]3O[C@@H](n4cc(C)c(=O)[nH]c4=O)C[C@@H]3OP(=O)(O)OC[C@H]3O[C@@H](n4cc(C)c(N)nc4=O)C[C@@H]3OP(=O)(O)OC[C@H]3O[C@@H](n4cc(C)c(=O)[nH]c4=O)C[C@@H]3OP(=O)(O)OC[C@H]3O[C@@H](c4cn(Cc5ccccc5)nn4)C[C@@H]3OP(=O)(O)OC[C@H]3O[C@@H](n4cc(C)c(=O)[nH]c4=O)C[C@@H]3OP(=O)(O)OC[C@H]3O[C@@H](n4cc(C)c(N)nc4=O)C[C@@H]3OP(=O)(O)OC[C@H]3O[C@@H](n4cc(C)c(=O)[nH]c4=O)C[C@@H]3OP(=O)(O)OC[C@H]3O[C@@H](n4cc(C)c(=O)[nH]c4=O)C[C@@H]3OP(=O)(O)OC[C@H]3O[C@@H](n4cc(C)c(=O)[nH]c4=O)C[C@@H]3OP(=O)(O)OC[C@H]3O[C@@H](n4cc(C)c(=O)[nH]c4=O)C[C@@H]3OP(=O)(O)OC[C@H]3O[C@@H](n4cc(C)c(=O)[nH]c4=O)C[C@@H]3O)[C@@H](COP(=O)(O)O[C@H]3C[C@H](n4cc(C)c(=O)[nH]c4=O)O[C@@H]3CO)O2)c(=O)nc1N
17 °C	15 °C	12 °C	< 10 °C	Cc1cn([C@H]2C[C@H](OP(=O)(O)OC[C@H]3O[C@@H](n4cc(C)c(=O)[nH]c4=O)C[C@@H]3OP(=O)(O)OC[C@H]3O[C@@H](n4cc(C)c(N)nc4=O)C[C@@H]3OP(=O)(O)OC[C@H]3O[C@@H](n4cc(C)c(=O)[nH]c4=O)C[C@@H]3OP(=O)(O)OC[C@H]3O[C@@H](n4cc(C)c(N)nc4=O)C[C@@H]3OP(=O)(O)OC[C@H]3O[C@@H](n4cc(C)c(=O)[nH]c4=O)C[C@@H]3OP(=O)(O)OC[C@H]3O[C@@H](c4cn(-c5ccccc5C(=O)O)nn4)C[C@@H]3OP(=O)(O)OC[C@H]3O[C@@H](n4cc(C)c(=O)[nH]c4=O)C[C@@H]3OP(=O)(O)OC[C@H]3O[C@@H](n4cc(C)c(N)nc4=O)C[C@@H]3OP(=O)(O)OC[C@H]3O[C@@H](n4cc(C)c(=O)[nH]c4=O)C[C@@H]3OP(=O)(O)OC[C@H]3O[C@@H](n4cc(C)c(=O)[nH]c4=O)C[C@@H]3OP(=O)(O)OC[C@H]3O[C@@H](n4cc(C)c(=O)[nH]c4=O)C[C@@H]3OP(=O)(O)OC[C@H]3O[C@@H](n4cc(C)c(=O)[nH]c4=O)C[C@@H]3OP(=O)(O)OC[C@H]3O[C@@H](n4cc(C)c(=O)[nH]c4=O)C[C@@H]3O)[C@@H](COP(=O)(O)O[C@H]3C[C@H](n4cc(C)c(=O)[nH]c4=O)O[C@@H]3CO)O2)c(=O)nc1N
24 °C	16 °C	< 10 °C	< 10 °C	Cc1cn([C@H]2C[C@H](OP(=O)(O)OC[C@H]3O[C@@H](n4cc(C)c(=O)[nH]c4=O)C[C@@H]3OP(=O)(O)OC[C@H]3O[C@@H](n4cc(C)c(N)nc4=O)C[C@@H]3OP(=O)(O)OC[C@H]3O[C@@H](n4cc(C)c(=O)[nH]c4=O)C[C@@H]3OP(=O)(O)OC[C@H]3O[C@@H](n4cc(C)c(N)nc4=O)C[C@@H]3OP(=O)(O)OC[C@H]3O[C@@H](n4cc(C)c(=O)[nH]c4=O)C[C@@H]3OP(=O)(O)OC[C@H]3O[C@@H](c4cn(-c5ccc(CO)cc5)nn4)C[C@@H]3OP(=O)(O)OC[C@H]3O[C@@H](n4cc(C)c(=O)[nH]c4=O)C[C@@H]3OP(=O)(O)OC[C@H]3O[C@@H](n4cc(C)c(N)nc4=O)C[C@@H]3OP(=O)(O)OC[C@H]3O[C@@H](n4cc(C)c(=O)[nH]c4=O)C[C@@H]3OP(=O)(O)OC[C@H]3O[C@@H](n4cc(C)c(=O)[nH]c4=O)C[C@@H]3OP(=O)(O)OC[C@H]3O[C@@H](n4cc(C)c(=O)[nH]c4=O)C[C@@H]3OP(=O)(O)OC[C@H]3O[C@@H](n4cc(C)c(=O)[nH]c4=O)C[C@@H]3OP(=O)(O)OC[C@H]3O[C@@H](n4cc(C)c(=O)[nH]c4=O)C[C@@H]3O)[C@@H](COP(=O)(O)O[C@H]3C[C@H](n4cc(C)c(=O)[nH]c4=O)O[C@@H]3CO)O2)c(=O)nc1N
